Active and inactive are the calls of the source. No cut-off for these calls is given here.
Legend:
Calf thymus DNA [1] = test: Binding affinity to calf thymus DNA at 20 uM by UV-vis spectrophotometry analysis; format: nucleic-acid assay; details: Bos taurus
HT-29 [2] = test: Cytotoxicity against human HT-29 cells after 72 hrs by MTS assay; format: functional, cell-based; details: HT-29, 72 h
[3] = target: T1, DNA topoisomerase 1 (Homo sapiens) (UniProt P11387); test: Inhibition of human recombinant topoisomerase 1-mediated relaxation of supercoiled pUC19 DNA assessed as formation of nicked DNA at 0.2 to 10 uM using ethidium bromide staining by agarose gel electrophoresis
T1 sequence (whole entry): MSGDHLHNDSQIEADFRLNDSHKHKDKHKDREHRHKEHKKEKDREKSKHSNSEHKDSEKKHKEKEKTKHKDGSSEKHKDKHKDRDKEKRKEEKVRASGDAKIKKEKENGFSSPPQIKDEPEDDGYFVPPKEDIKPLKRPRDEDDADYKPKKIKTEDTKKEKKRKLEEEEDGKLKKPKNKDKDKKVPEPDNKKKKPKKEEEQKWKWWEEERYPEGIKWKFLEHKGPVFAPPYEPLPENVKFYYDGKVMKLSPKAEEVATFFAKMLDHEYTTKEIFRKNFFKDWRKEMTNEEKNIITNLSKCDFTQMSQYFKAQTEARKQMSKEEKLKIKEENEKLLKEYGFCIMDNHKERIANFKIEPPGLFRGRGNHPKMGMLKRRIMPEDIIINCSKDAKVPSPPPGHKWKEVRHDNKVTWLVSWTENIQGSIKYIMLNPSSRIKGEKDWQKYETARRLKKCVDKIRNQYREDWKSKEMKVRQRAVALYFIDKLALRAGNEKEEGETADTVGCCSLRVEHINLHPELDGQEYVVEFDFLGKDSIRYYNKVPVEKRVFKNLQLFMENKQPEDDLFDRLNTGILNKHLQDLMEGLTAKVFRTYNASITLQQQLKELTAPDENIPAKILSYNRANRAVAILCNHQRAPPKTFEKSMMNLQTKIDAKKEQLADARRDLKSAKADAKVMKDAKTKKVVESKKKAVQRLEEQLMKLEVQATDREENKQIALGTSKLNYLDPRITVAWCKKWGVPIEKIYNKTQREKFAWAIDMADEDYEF
Method in brief: (§1)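 Supercoiled pUC19 plasmid (130 ng) was incubated with 4 units of human recombinant Top1 at 37 °C for 45 min in relaxation buffer (50 mM Tris pH 7.8, 50 mM KCl, 10 mM MgCl2, 1 mM DTT, 1 mM EDTA, 1 mM ATP) with increasing compound concentrations. Products were resolved on 1% agarose at room temperature, 2 h at 120 V, then stained with ethidium bromide and imaged under UV.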

[4] = target: T1, DNA topoisomerase 1 (Homo sapiens); test: Inhibition of human recombinant topoisomerase 1 assessed as cleavage of 117-mer DNA fragment at 20 to 50 uM using ethidium bromide staining by agarose gel electrophoresis analysis
[5] = target: T1, DNA topoisomerase 1 (Homo sapiens); test: Inhibition of camptothecin-induced poisoning effect of human topoisomerase 1 assessed as suppression of CPT-induced 117 bp DNA cleavage by SDS-PAGE analysis
Calf thymus DNA [6] = test: Binding affinity to calf thymus DNA by circular dichroism analysis; format: nucleic-acid assay; details: Bos taurus
[7] = target: DNA topoisomerase 2-alpha (Homo sapiens) (UniProt P11388); test: Inhibition of human topoisomerase 2 assessed as formation of nicked form of supercoiled pUC19 DNA at 50 uM after 45 mins using ethidium bromide staining by agarose gel analysis
[8] = target: DNA topoisomerase 2-alpha (Homo sapiens) (UniProt P11388); test: Inhibition of human topoisomerase 2 assessed as formation of linear form of supercoiled pUC19 DNA at 50 uM after 45 mins using ethidium bromide staining by agarose gel analysis
HT-29 [9] = test: Cell cycle arrest in human HT-29 cells at G2/M phase at 0.1 to 2.5 uM after 48 hrs using propidium iodide staining by FACS analysis; format: functional, cell-based
Method in brief: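 Exponentially growing HT-29 colon carcinoma cells (300,000 per well) were plated for 24 h, then exposed to 0.1, 1 or 2.5 µM compound for 48 h. Cells were fixed, stained with propidium iodide and analysed by flow cytometry (FACScan).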

[10] = target: T1, DNA topoisomerase 1 (Homo sapiens); test: Inhibition of human recombinant topoisomerase 1-mediated relaxation of supercoiled pUC19 DNA assessed as formation of nicked DNA at 0.1 to 5 uM using ethidium bromide staining by agarose gel electrophoresis; method in brief: as §1
Nucleic Acid = test: Binding affinity to 265 bp of 3'-end-radio-labelled DNA fragment at 0.5 to 5 uM treated 15 mins before Dnase 1-mediated digestion by footprinting assay; format: nucleic-acid assay
Method in brief: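 DNase I footprinting. It was equilibrated with compound for 15 min at 37 °C, then digested 3 min with DNase I (0.01 unit/ml) in 20 mM NaCl, 2 mM MgCl2, 2 mM MnCl2, pH 7.3. Samples were lyophilised, denatured at 90 °C and run on an 8% denaturing polyacrylamide gel.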

[11] = target: T1, DNA topoisomerase 1 (Homo sapiens); test: Inhibition of human recombinant topoisomerase 1-mediated relaxation of supercoiled pUC19 DNA assessed as formation of nicked DNA at 1 to 50 uM using ethidium bromide staining by agarose gel electrophoresis; method in brief: as §1
[12] = target: T1, DNA topoisomerase 1 (Homo sapiens); test: Inhibition of human recombinant topoisomerase 1 assessed as cleavage of 117-mer DNA fragment at 0.5 to 5 uM using ethidium bromide staining by agarose gel electrophoresis analysis
[13] = target: DNA topoisomerase 2-alpha (Homo sapiens) (UniProt P11388); details: 50 uM
[14] = target: DNA topoisomerase 2-alpha (Homo sapiens) (UniProt P11388); details: 50 uM; remark: listed apart in the source

DNA topoisomerase 2-alpha (Homo sapiens), sequence (P11388 whole entry): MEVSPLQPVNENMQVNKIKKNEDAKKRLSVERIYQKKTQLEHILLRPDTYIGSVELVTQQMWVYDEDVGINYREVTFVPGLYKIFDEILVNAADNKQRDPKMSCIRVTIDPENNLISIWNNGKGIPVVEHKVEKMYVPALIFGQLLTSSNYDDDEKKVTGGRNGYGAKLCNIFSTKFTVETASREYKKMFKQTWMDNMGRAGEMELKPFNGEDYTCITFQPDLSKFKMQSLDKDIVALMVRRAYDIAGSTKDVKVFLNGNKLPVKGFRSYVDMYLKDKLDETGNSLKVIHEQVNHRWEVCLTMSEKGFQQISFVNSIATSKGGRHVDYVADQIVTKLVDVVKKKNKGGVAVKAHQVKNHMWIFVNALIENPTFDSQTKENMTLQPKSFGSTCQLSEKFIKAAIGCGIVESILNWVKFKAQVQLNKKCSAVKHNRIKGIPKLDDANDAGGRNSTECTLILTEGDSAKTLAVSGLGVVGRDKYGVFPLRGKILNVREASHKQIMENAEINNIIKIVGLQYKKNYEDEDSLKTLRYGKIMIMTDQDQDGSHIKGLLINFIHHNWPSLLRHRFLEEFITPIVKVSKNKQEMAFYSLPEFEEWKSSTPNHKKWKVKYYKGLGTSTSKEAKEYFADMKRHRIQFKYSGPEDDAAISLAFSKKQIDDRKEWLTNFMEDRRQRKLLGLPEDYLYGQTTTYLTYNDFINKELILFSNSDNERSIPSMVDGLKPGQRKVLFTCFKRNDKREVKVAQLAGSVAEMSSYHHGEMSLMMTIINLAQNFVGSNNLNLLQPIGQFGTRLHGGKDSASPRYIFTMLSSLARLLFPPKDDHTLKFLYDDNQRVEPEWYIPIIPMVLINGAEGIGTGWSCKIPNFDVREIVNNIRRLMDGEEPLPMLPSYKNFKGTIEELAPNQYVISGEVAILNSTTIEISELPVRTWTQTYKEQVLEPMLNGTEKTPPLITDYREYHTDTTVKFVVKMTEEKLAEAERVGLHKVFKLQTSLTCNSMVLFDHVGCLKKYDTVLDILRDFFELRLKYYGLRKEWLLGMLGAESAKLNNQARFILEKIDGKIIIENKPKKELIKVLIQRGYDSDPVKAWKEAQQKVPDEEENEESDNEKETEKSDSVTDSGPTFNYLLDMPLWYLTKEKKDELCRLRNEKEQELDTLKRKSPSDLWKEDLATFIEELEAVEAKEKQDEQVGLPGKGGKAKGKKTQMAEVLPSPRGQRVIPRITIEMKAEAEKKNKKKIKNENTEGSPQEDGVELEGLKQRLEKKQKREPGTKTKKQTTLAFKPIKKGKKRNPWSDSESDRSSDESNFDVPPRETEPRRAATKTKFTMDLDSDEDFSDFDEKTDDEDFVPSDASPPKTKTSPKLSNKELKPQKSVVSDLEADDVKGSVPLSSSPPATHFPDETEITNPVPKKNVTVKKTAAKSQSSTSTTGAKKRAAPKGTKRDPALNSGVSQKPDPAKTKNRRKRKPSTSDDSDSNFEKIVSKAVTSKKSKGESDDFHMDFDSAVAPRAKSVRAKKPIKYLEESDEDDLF

Compound | Activity (Calf thymus DNA [1]) | IC50 (HT-29 [2]) | inhibition [3] | inhibition [4] | inhibition [5] | Activity (Calf thymus DNA [6]) | inhibition [7] | inhibition [8] | Activity (HT-29 [9]) | Top1 relaxation inhibition (qualitative call) [10] | inhibition (Nucleic Acid) | Topoisomerase 1 inhibition (active/inactive) [11] | inhibition [12] | inhibition [13] | inhibition [14]
CCN(CC)CCCNc1nc2c3cccnc3ccc2c2cc3c(cc12)OCO3 | Active | 1830 nM | Active | inactive | Dose-dependent effect | Active | inactive | inactive |  |  |  |  |  |  | 
COc1cc2c(NCCN(C)C)nc3c4ccncc4ccc3c2cc1OC | Active | 1020 nM | Active | inactive | Dose-dependent effect | Active | inactive | inactive | Active | Active | Active |  |  |  | 
CCN(CC)CCn1c(=O)c2cc(OC)c(OC)cc2c2ccc3cnccc3c21 | Active | 1820 nM |  |  | Dose-dependent effect | Active |  |  |  |  |  | Active | inactive |  | 
COc1cc([C@@H]2c3cc4c(cc3[C@@H](O[C@@H]3O[C@@H]5CO[C@@H](C)O[C@H]5[C@H](O)[C@H]3O)[C@H]3COC(=O)[C@H]23)OCO4)cc(OC)c1O |  |  |  |  |  |  |  |  |  |  |  |  |  | Active | Active
COc1cc2c(=O)n(CCN(C)C)c3c4cccnc4ccc3c2cc1OC | Active | 1660 nM |  |  | Dose-dependent effect | Active |  |  |  |  |  | Active | inactive |  | 
CCN(CC)CCn1c(=O)c2cc3c(cc2c2ccc4cnccc4c21)OCO3 | Active | 230 nM |  | inactive | Dose-dependent effect | Active | inactive | inactive | Active | Active | Active |  |  |  | 
COc1cc2c[n+](C)c3c4cc5c(cc4ccc3c2cc1OC)OCO5 [NITIDINE CHLORIDE] | Active | 2750 nM |  |  |  | Active | inactive | inactive |  | Active |  |  | inactive |  | 
COc1cc2c(=O)n(CCN(C)C)c3c4ccncc4ccc3c2cc1OC | Active | 1420 nM |  |  | Dose-dependent effect | Active |  |  |  |  |  | Active | inactive |  | 
CN(C)CCCNc1nc2c3cccnc3ccc2c2cc3c(cc12)OCO3 | Active | 1730 nM |  |  | Dose-dependent effect | Active |  |  |  |  | Active | Active | inactive |  | 
CN(C)CCCn1c(=O)c2cc3c(cc2c2ccc4ncccc4c21)OCO3 | Active | 230 nM |  | inactive | Dose-dependent effect | Active | inactive | inactive | Active | Active | Active |  |  |  | 
CN(C)CCNc1nc2c3ccncc3ccc2c2cc3c(cc12)OCO3 | Active | 70 nM |  | inactive | Dose-dependent effect | Active | inactive | inactive | Active | Active | Active |  |  |  | 
CN(C)CCNc1nc2c3cccnc3ccc2c2cc3c(cc12)OCO3 | Active | 110 nM |  | inactive | Dose-dependent effect | Active | inactive | inactive | Active | Active | Active |  |  |  | 
COc1cc2c(=O)n(CCCN(C)C)c3c4cccnc4ccc3c2cc1OC | Active | 4980 nM |  |  | Dose-dependent effect | Active |  |  |  |  |  | Active |  |  | 
COc1cc2c(=O)n(CCCN(C)C)c3c4ccncc4ccc3c2cc1OC | Active | 6110 nM |  |  | Dose-dependent effect | Active |  |  |  |  |  | Active | inactive |  | 
CCN(CC)CCn1c(=O)c2cc(OC)c(OC)cc2c2ccc3ncccc3c21 | Active | 2630 nM |  |  | Dose-dependent effect | Active |  |  |  |  |  | Active | inactive |  | 

Source: ChEMBL document CHEMBL1782029, “Synthesis and biological evaluation of N-substituted benzo[c]phenanthrolines and benzo[c]phenanthrolinones as antiproliferative agents” (Eur J Med Chem, 2011)
